Columns and labels:
Mus musculus [1] = assay: Minimum effective dose measures the in vivo NMDA antagonist activity of compound and its ability to protect mice from lethality induced by 200 mg/kg ip injection of NMDA.; assay type: functional; conditions: route intraperitoneal; for minimal effective dose: Mus musculus, ip, read-out: MED; for MED: NMDA challenge 200 mg/kg, 200 mg/kg
Procedure, shortened: (§1)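 Mice were given the compound ip 30 min before an ip challenge of NMDA at 200 mg/kg, a dose lethal to ≥95% of animals. Survival was scored with five animals tested per dose. MED was taken as the lowest dose protecting >50% of animals, meaning at least three of five survived.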

[2] = In vitro inhibition of 40 uM NMDA induced depolarization in rat cortical slices.
Mus musculus [3] = assay: Minimum effective dose measures the in vivo N-methyl-D-aspartate glutamate receptor antagonist activity of compound and its ability to protect mice from lethality induced by 200 mg/kg ip injection of NMDA.; assay type: functional; conditions: route intraperitoneal, read-out: MED; procedure, shortened: as §1
Glutamate NMDA receptor [4] = assay: Displacement of [3H]CGS-19,755 from glutamate recognition site of N-methyl-D-aspartate glutamate receptor complex; assay type: protein-complex assay, Rattus norvegicus
Glutamate NMDA receptor [5] = assay: In vitro compound's ability to displace [3H]-CGS-19,755 binding as a measure of its affinity for the glutamate recognition site on the NMDA receptor complex.; assay type: protein-complex assay

Compound | minimal effective dose (Mus musculus [1]) | IC50 [2] | MED (Mus musculus [1]) | minimal effective dose (Mus musculus [3]) | IC50 (Glutamate NMDA receptor [4]) | IC50 (Glutamate NMDA receptor [5])
O=C(O)[C@H]1C[C@@H](Cc2nnn[nH]2)CCN1 | 5 mg/kg | 4.2 µM |  |  |  | 
O=C(O)C1CC2C[C@@H](Cc3nnn[nH]3)CCC2CN1 (stereo in doubt; 32b) |  | 4.8 µM | 40 mg/kg |  |  | 
O=C(O)C1CC2C[C@@H](Cc3nnn[nH]3)CCC2CN1 (stereo in doubt; 32a) |  | 1.39 µM | 2.5 mg/kg |  |  | 
O=C(O)[C@@H]1C[C@H](CP(=O)(O)O)CCN1 [SELFOTEL] |  | 1.6 µM |  |  |  | 
O=C(O)C1CC2CC(CP(=O)(O)O)CCC2CN1 (stereo not drawn) |  | > 100 µM |  | > 160 mg/kg | > 10 µM | 
O=C(O)[C@@H]1C[C@H]2CC(Cc3nnn[nH]3)CC[C@H]2N1 (stereo partly drawn) |  | > 100 µM |  | > 160 mg/kg | > 10 µM | 
O=C(O)C1Cc2cc(CP(=O)(O)O)ccc2CN1 (stereo not drawn) |  | 34.4 µM |  | > 160 mg/kg | 13.8 µM | 
O=C(O)C1Cc2cc(Cc3nnn[nH]3)ccc2CN1 (stereo not drawn) |  | 36.6 µM |  | > 160 mg/kg |  | 
O=C(O)C1NCCC2CC(Cc3nnn[nH]3)CCC21 (stereo not drawn) |  | 7.8 µM |  | 160 mg/kg |  | 
O=C(O)[C@@H]1C[C@H]2CC(CP(=O)(O)O)CC[C@H]2N1 (stereo partly drawn) |  | > 100 µM |  | > 160 mg/kg | > 10 µM | 
O=C(O)C1CC2CC(Cc3nnn[nH]3)CCC2CN1 (stereo not drawn) |  | > 100 µM |  | > 160 mg/kg | > 10 µM | 
CN1CCC2(CCCC(CP(=O)(O)O)C2)CC1C(=O)O (stereo not drawn) | > 160 mg/kg |  |  |  |  | > 10 µM

Source: ChEMBL document CHEMBL1126277, “6-substituted decahydroisoquinoline-3-carboxylic acids as potent and selective conformationally constrained NMDA receptor antagonists” (J Med Chem, 1992)
